Here are results for one compound from ChEMBL document CHEMBL4842326, “Design, synthesis and biological evaluation of 3, 4-disubstituted-imidazolidine-2, 5-dione derivatives as HDAC6 selective inhibitors” (Eur J Med Chem, 2021).

In general, pIC50 refers to the negative decadic logarithm of the IC50, by convention in mol/L.

In test [1] the target is Histone deacetylase 1 (Homo sapiens, UniProt Q13547). Nature of the test: Inhibition of HDAC1 (unknown origin) using Ac-LeuGlyLys(Ac)-AMC as substrate preincubated for 10 mins followed by substrate addition and further incubated for incubated for 1 hrs by fluorescence microtiter plate reader assay.
The target of test [2] is Histone deacetylase 2 (Homo sapiens, UniProt Q92769).
Test [3] has as its target T1, Histone deacetylase 8 (Homo sapiens, UniProt Q9BY41).
T1 sequence (Q9BY41 whole entry): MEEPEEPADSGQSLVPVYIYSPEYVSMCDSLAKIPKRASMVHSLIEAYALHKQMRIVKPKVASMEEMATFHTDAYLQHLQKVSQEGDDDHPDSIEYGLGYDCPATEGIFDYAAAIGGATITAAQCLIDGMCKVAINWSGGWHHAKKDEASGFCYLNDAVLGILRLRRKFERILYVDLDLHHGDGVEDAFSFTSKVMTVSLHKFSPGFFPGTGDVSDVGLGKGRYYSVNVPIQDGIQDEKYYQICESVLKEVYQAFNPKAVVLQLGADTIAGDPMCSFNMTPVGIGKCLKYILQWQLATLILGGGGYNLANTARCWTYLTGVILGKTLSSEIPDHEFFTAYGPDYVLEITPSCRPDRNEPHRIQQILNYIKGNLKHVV
Nature of the test: Inhibition of HDAC8 (unknown origin) using Ac-LeuGlyLys(tfa)-AMC as substrate preincubated for 10 mins followed by substrate addition and further incubated for incubated for 1 hrs by fluorescence microtiter plate reader assay.

Test [4] has as its system KG-1. Nature of the test: Antiproliferative activity against human KG-1 cells assessed as inhibition of cell proliferation after 48 hrs by MTT assay. The format is functional, cell-based. The following applies: KG-1, 48 h. In short, it runs like this:
(§1)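 Leukemia/myeloma lines grown in RPMI1640 with 10% FBS at 37 °C, 5% CO2; seeded at 3500–4000 cells/well, cultured overnight, then exposed to serial dilutions for 48 h.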
Background: Tetrazolium assays rely on reduction of a dye to a coloured formazan, in cell work by metabolically active cells.

Test [5] deals with Jurkat. Nature of the test: Antiproliferative activity against human Jurkat cells assessed as inhibition of cell proliferation after 48 hrs by MTT assay. The test is classed as functional, cell-based. In short, it runs like this:
as §1

Test [6] has as its system NCI-H929. Nature of the test: Antiproliferative activity against human NCI-H929 cells assessed as inhibition of cell proliferation after 48 hrs by MTT assay. The test is classed as functional, cell-based. The following applies: NCI-H929, 48 h. In short, it runs like this:
as §1

Test [7] deals with T2, Protein deacetylase HDAC6 (Homo sapiens) (UniProt Q9UBN7).
T2 sequence (whole entry): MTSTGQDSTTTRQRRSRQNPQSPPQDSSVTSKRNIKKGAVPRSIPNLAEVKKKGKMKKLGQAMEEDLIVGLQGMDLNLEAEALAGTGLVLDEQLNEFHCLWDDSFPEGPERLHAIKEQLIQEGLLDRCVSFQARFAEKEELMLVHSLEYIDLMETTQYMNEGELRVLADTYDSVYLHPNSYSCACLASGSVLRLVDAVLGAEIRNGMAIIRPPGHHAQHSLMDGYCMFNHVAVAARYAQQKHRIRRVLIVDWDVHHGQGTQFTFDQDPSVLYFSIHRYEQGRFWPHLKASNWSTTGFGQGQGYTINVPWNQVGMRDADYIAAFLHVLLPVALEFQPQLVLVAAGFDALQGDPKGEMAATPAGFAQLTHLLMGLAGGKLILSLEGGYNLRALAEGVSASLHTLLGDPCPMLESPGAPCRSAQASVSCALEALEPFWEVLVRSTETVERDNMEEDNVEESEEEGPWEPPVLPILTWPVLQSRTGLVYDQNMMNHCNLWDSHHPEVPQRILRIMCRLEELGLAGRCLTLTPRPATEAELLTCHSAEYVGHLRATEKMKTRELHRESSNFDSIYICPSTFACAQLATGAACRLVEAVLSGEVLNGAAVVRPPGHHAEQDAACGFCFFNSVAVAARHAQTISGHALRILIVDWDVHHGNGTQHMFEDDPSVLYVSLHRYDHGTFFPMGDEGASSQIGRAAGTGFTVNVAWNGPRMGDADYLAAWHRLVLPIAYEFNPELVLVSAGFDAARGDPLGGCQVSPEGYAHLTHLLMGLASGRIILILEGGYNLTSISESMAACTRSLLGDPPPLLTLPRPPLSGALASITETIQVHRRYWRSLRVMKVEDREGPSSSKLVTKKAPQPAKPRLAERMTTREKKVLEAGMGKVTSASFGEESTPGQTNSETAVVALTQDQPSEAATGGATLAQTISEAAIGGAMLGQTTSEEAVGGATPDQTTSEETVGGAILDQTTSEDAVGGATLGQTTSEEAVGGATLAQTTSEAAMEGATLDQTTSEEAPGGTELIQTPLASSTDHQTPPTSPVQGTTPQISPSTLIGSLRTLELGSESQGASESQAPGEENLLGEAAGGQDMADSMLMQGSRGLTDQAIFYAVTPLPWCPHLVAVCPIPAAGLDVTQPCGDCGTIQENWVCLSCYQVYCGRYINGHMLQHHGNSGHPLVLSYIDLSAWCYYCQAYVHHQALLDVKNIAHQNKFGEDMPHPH
Nature of the test: Inhibition of HDAC6 in human HL-60 cells assessed as increase in acetylation of alpha tubulin measured up to 24 hrs by Western blot analysis. The test is classed as cell-based. The following applies: time hrs <=24. In short, it runs like this: (§2)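 HL-60 cells treated 12 h or 24 h, pelleted, lysed in RIPA with 1 mM PMSF on ice 30 min, cleared at 4 °C; lysates run on 12.5% SDS-PAGE, blotted to PVDF, blocked in 5% milk 1 h, probed overnight at 4 °C for acetyl-α-tubulin, acetyl-H3 and GAPDH, secondary 1 h, ECL detection.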
A general note: A western blot detects proteins with antibodies after separation by electrophoresis.

The target in test [8] is T2, Protein deacetylase HDAC6 (Homo sapiens). Nature of the test: Inhibition of HDAC6 in human HL-60 cells assessed as increase in acetylation of alpha tubulin by Western blot analysis. The format is cell-based. The note with it: TDE = time-dependent effect. An outline of the steps:
as §2

The test system of test [9] is HL-60. Nature of the test: Induction of mitochondrial membrane potential depolarization in human HL-60 cells at 3 uM by fluorescence assay. The format is functional, cell-based. The following applies: time hrs <=24, TDE = time-dependent effect. In short, it runs like this: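 HL-60 cells (1 × 10^6) seeded overnight, exposed to compound or vehicle (0.2% DMSO) for the indicated times, then loaded with TMRE (100 nM) 30 min at 37 °C; washed three times in PBS, fluorescence read at Ex 540/Em 579 nm.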

In test [10] the test system is HL-60. Nature of the test: Induction of apoptosis in human HL-60 cells assessed as activation of caspase-3 at 3 uM measured by fluorescence assay. The test is classed as functional, cell-based.
Test [11] has as its system HL-60. Nature of the test: Induction of apoptosis in human HL-60 cells assessed as early apoptotic cells at 3 uM after 48 hrs by Annexin V-FITC/propidium iodide staining based flow cytometric analysis (reference value: […]%). The test is classed as functional. On the technique in general: Flow cytometry measures light scatter and fluorescence of single cells or particles in a stream.

Test [12] concerns HL-60. Nature of the test: Induction of apoptosis in human HL-60 cells assessed as late apoptotic cells at 3 uM after 48 hrs by Annexin V-FITC/propidium iodide staining based flow cytometric analysis (reference value: 1.45%). The test is classed as functional. In short, it runs like this:
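HL-60 cells (1 × 10^6/well) exposed 48 h to compound dilutions, collected, PBS-washed, resuspended in Annexin V-FITC binding buffer, stained with propidium iodide and Annexin V-FITC for 15 min, then analysed by flow cytometry.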

For test [13], the target named is T2, Protein deacetylase HDAC6 (Homo sapiens). Nature of the test: Potency index, ratio of tubastatin-A IC50 to test compound IC50 for HDAC6 (unknown origin) using Ac-LeuGlyLy-s(Ac)-AMC as substrate preincubated for 10 mins followed by substrate addition and further incubated for 2 hrs by fluorescence microtiter plate reader assay.

pIC50: −log10 of the molar value. The source made the active and inactive calls. The rule behind the calls is not given here.

Chain of Histone deacetylase 1 (Q13547 whole entry): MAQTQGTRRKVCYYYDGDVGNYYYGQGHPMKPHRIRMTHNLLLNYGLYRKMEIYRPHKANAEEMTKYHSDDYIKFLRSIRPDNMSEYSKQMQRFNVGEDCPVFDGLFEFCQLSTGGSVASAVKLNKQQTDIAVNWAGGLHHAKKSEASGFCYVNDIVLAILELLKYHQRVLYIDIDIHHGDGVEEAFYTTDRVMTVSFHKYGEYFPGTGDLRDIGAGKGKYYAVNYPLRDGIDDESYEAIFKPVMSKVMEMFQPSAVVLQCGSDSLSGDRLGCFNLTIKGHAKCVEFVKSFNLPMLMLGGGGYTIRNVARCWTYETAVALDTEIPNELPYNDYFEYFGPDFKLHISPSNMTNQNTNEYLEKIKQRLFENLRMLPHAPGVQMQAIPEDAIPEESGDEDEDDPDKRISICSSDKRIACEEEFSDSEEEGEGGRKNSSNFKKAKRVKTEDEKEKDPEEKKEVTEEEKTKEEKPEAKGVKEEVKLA
Chain of Histone deacetylase 2 (Q92769 whole entry): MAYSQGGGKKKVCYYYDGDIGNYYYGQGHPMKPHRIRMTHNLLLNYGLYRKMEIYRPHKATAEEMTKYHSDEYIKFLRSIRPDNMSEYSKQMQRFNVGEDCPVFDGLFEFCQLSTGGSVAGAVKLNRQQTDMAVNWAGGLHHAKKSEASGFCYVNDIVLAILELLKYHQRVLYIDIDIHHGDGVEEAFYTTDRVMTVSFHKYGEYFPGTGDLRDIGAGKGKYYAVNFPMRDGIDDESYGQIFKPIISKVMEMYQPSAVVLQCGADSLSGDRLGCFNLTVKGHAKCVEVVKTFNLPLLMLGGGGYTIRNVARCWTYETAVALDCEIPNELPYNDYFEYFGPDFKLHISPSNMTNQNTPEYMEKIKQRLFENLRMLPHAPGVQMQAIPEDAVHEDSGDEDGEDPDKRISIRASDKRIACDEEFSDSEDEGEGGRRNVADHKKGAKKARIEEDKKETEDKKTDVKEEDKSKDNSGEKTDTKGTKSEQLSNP

In the case of `O=C(NO)c1ccc(CN2C(=O)C(Cc3ccccc3)N(Cc3cccnc3)C2=O)cc1` (racemic), the pIC50 in test [1] is 4.93; in test [2] it was 4.91; in test [3], 5.46; in [4], 5.15; in [5], 5.03; in test [6], 5.12. Moreover, the inhibition result in test [7] was “Dose-Dependent Effect”; in test [8] it was “Tde”. Besides, the Activity entry is “Tde” in [9], 10.5% in test [11] and 10% in test [12]. The result in test [10] was Active. Moreover, in test [13], the Ratio IC50 amounted to 12.
